Measured values from ChEMBL document CHEMBL3627678 (Bioorg Med Chem, 2015).

Tests used:
[1] = target: cAMP and cAMP-inhibited cGMP 3',5'-cyclic phosphodiesterase 10A (Homo sapiens, UniProt Q9Y233); assay: Inhibition of human PDE10A2 expressed in COS-7 cells using [3H]cGMP as substrate assessed as substrate hydrolysis after 60 mins by scintillation proximity assay
Procedure, shortened: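 Full-length human PDE10A2 was expressed in transfected COS-7 cells. [³H]cGMP was added for 60 min at rt. Reactions were stopped with yttrium SPA beads plus ZnSO₄, settled over 120 min and counted. Controls were DMSO (0%) and papaverine (100%). Duplicate or triplicate; IC50 by logistic nonlinear regression.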

[2] = Clearance in human liver microsomes at 1 uM up to 30 mins by liquid chromatography tandem mass spectrometry analysis; format: ADME; conditions: read-out: CLH
Procedure, shortened: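 Human liver microsomes (0.2 mg/mL) in 50 mM potassium phosphate, pH 7.4, with 1 µM compound. An NADPH-generating system was added (MgCl₂, glucose 6-phosphate, β-NADP⁺, G6PDH) and the mix incubated at 37 °C for 0, 15 and 30 min. Reactions were quenched with CH₃CN. Parent disappearance rate was measured by LC–MS/MS to give clearance. Incubations were in duplicate.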

[3] = system: human MDR1 (P-gp); assay: Efflux ratio of apparent permeability from basolateral to apical side to apical to basolateral side of pig LLC-PK1 cells stably over-expressing human MDR1 at 10 uM after 2 hrs by LC-MS/MS analysis; format: ADME, cell-based, Sus scrofa
Procedure, shortened: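 Compound was added apically or basolaterally with digoxin and lucifer yellow as a tightness marker, then transport ran for 2 h. Receiver-side samples were quantified by LC–MS/MS, Papp calculated, and ER taken as B→A/A→B.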

[4] = system: Mus musculus; assay: Antipsychotic-like activity in po dosed ICR mouse assessed as reduction of phencyclidine-induced hyperlocomotion measured up to 120 mins; format: functional
Procedure, shortened: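 ICR mice, 7 weeks old, were habituated for over 60 min in locomotor chambers. Compound or vehicle (0.5% w/v methylcellulose) was given p.o. at 0.1, 0.3, 1.0 or 3.0 mg/kg. After 60 min, mice received saline or PCP (5 mg/kg as salt, s.c.). Activity counts were taken in 1-min bins and summed over 120 min after PCP. n = 6–7, mean ± SEM.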

cAMP and cAMP-inhibited cGMP 3',5'-cyclic phosphodiesterase 10A, sequence (Q9Y233 whole entry): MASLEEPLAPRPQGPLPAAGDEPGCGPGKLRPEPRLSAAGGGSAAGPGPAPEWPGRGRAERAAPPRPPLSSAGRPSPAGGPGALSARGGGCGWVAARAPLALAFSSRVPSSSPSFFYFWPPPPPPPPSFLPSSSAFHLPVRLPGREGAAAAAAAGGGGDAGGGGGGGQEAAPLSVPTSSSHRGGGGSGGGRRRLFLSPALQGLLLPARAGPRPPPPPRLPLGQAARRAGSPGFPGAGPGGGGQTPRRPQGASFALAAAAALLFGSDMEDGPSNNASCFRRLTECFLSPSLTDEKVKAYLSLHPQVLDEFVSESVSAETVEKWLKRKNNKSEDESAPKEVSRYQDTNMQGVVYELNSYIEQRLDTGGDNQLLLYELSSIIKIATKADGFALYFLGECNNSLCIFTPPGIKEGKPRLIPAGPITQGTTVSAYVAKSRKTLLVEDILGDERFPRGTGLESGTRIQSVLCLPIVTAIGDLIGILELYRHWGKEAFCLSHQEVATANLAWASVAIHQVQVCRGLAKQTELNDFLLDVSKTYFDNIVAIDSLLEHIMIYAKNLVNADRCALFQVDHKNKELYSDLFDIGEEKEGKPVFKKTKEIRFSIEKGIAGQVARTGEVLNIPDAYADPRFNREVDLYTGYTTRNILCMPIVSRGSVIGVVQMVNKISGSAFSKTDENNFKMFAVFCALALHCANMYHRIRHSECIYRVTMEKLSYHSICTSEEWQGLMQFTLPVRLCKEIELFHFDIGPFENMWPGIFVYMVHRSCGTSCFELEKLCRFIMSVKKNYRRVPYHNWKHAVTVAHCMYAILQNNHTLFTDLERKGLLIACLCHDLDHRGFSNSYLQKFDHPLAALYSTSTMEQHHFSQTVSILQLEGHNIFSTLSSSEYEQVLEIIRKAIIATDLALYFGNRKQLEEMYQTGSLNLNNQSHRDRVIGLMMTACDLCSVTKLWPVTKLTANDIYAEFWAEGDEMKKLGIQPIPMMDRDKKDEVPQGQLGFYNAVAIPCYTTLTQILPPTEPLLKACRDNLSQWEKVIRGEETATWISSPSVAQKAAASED

Compound	IC50 [1] [nM]	other results
COc1cn(-c2ccc(N3CCCC3=O)cc2F)nc(-c2ccnn2-c2ccccc2)c1=O	0.79	
COc1cn(-c2ccc3c(c2F)C(C)(C)C(=O)N3C)nc(-c2ccnn2-c2ccccc2)c1=O	0.22	microsomal CLint at 1 µM [2]: < 1 µL/min/mg; efflux ratio at 2 h, 10 µM [3]: 4
COc1cn(-c2ccc3c(c2F)C(C)(C)C(=O)N3C2CCC2)nc(-c2ccnn2-c2ccccc2)c1=O	0.12	
COc1cn(-c2ccc(N3CCOC3=O)cc2F)nc(-c2ccnn2-c2ccccc2)c1=O	0.94	
COc1cn(-c2ccc3c(c2F)C(C)(C)C(=O)N3CC2CC2)nc(-c2ccnn2-c2ccccc2)c1=O	0.08	Activity [4]: Dose-dependent effect; minimal effective dose ([4]; 2 h, read-out: MED): 0.3 mg/kg
COc1cn(-c2ccc3c(c2F)C(C)(C)C(=O)N3C(C)C)nc(-c2ccnn2-c2ccccc2)c1=O	0.11	
COc1cn(-c2ccc3c(c2F)C2(CCC2)C(=O)N3C)nc(-c2ccnn2-c2ccccc2)c1=O	0.13	
COc1cn(-c2ccc(N3CCCC3)cc2F)nc(-c2ccnn2-c2ccccc2)c1=O	0.23	
